Bioassay records from PubChem.
Shown is part of a subset that was picked to be rich in hits.
HCT116 bCat-KO = primary screen for growth suppressors in beta-catenin knockout HCT116 cells (colon tumor, human); HCT116 beta-catenin knockout viability, CellTiter-Glo, 60 h; stronger effect = lower value; viability, % at 10 µM; hit rate 1.5% among 140,000; AID 818, 2007;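 active = viability at or under a set limit, the compound median less 4 SD, cut at about 6% in these data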
HCT116 PTEN-null = growth suppression of PTEN-null HCT116, primary screen, cell-based, CellTiter-Glo; HCT116 PTEN-null viability, 60 h; stronger effect = lower value; viability, % at 10 µM; hit rate 1.2% among 140,000; AID 827, 2007;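 active = viability at or below a set limit, 4 SD under the median of all tested compounds, cut at about 3.7% in these data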;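 also: PTEN knockout HCT116 line with beta catenin targeted HCT116 as companion control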
H69AR inhibit = proliferation blockers of H69AR lung cancer cells, primary screen, cell-based, human, 86K library; AID 598, 2007; viability, % at 10 µM; H69AR lung tumor viability, ATP luminescence, 72 h; stronger effect = lower value; hit rate 6% among 85,000;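 active = viability at or below 40%; inactive = viability above 40%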;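 also: multidrug resistant small cell line overexpressing MRP-1 efflux transporter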
HUVEC prolif 384 = inhibitors of HUVEC proliferation, primary screen, cell-based, 384-well; CellTiter-Glo luminescence, 72 h; stronger effect = lower value; viability, % at 10 µM (by protocol); hit rate 1.1% among 86,000; AID 648, 2007;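 active = viability at or below 30%; inactive = viability above 30%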
Lung fibro prol = antiproliferative effect on LL 47 fibroblasts – human, LL 47 cells, CellTiter-Glo luminescence, primary screen; LL 47 human lung fibroblast viability, ATP luminescence; stronger effect = lower value; viability, % at 10 µM; hit rate 1.1% among 85,000;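 active = viability at or below 50% in the single dose screen; inactive = viability above 50%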;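 also: compound exposure lasted 72 h before the ATP readout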
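Material: Human LL 47 lung fibroblast cells | Input: 1,150 cells/well | Buffer or medium: IMEM plus 15% FBS | Compound dosing: 0.1% DMSO in all compound wells | Times: Overnight cell rest, 72 h compound treatment at 37 °C | Signal: CellTiter-Glo luminescence measuring cellular ATP | Measure: % viability versus median cells-only luminescence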
Numbers stand for hits; i = inactive; nt = no result shown.

SMILES	HCT116 bCat-KO	HCT116 PTEN-null	H69AR inhibit	HUVEC prolif 384	Lung fibro prol
COc1ccc(C(=O)Nc2ccc(Cl)c(Cl)c2)c(OC)n1	i	i	i	i	i
CCC(C)(C)n1nnnc1C(c1ccc(O)c(OC)c1)N1CCc2ccccc2C1 (stereo unspecified)	i	i	34	i	i
Cc1cc(C)c2nc(NNC(=O)c3ccc(S(=O)(=O)N4CCCC(C)C4)cc3)sc2c1 (stereo unspecified)	4.0	i	nt	nt	nt
O=C(NNC(=S)Nc1ccc(Cl)cc1Cl)C1CC1	i	i	nt	nt	nt
Cc1ccc(C)c(S(=O)(=O)Nc2ccccc2C(=O)Nc2ccc(S(=O)(=O)Nc3ncccn3)cc2)c1	i	i	nt	nt	nt
c1ccc2c(Nc3nc(N4CCOCC4)c4ccccc4n3)cccc2c1	i	i	nt	nt	nt
O=C(Nc1ccc(N2CCCCC2)cc1)c1cncc(Br)c1	i	i	i	i	i
Cc1cn([C@H]2C[C@H](N=[N+]=[N-])[C@@H](CO)O2)c(=O)[nH]c1=O	i	i	i	i	i
CC(C)NC[C@@H](O)c1ccc(O)c(O)c1	i	i	nt	nt	nt
Cc1ccc(C)c(S(=O)(=O)N2CCC(c3nc4c(nnn4Cc4ccc(F)cc4)c(=O)[nH]3)CC2)c1	i	i	i	i	i
O=[N+]([O-])c1cc(-c2nc3nc4ccccc4nc3n2CCc2ccccc2)cc([N+](=O)[O-])c1	i	i	nt	nt	nt
O=C(Cn1nnc(-c2ccccc2Cl)n1)N/N=C/c1ccc(-c2cccc(Cl)c2)o1	i	i	nt	nt	nt
Cc1ccc2nc3sc(-c4nnc(-c5ccccc5[N+](=O)[O-])o4)c(N)c3cc2c1	i	i	nt	nt	nt
Cc1sc2nc(SCC(=O)NCc3ccco3)n(Cc3ccccc3)c(=O)c2c1C	i	i	3.1	30	i
O=C(COc1ccc(Br)cc1)N/N=C1\SCC(=O)N1c1ccc(F)cc1	i	i	nt	nt	nt
O=C(O)C1Cc2[nH]cnc2C(c2ccccc2O)N1 (stereo unspecified)	i	i	nt	nt	nt
CCCCNC(=S)N/N=C1\C(=O)c2cccc3cccc1c23	i	i	nt	nt	nt
Cc1ccc(NC(=O)CSc2nnc(-c3ccc(S(=O)(=O)N4CCCC4)cc3)o2)cc1C	i	i	32	i	i
O=C(O)/C=C/C(=O)Nc1ccccc1SC(F)(F)F	i	i	nt	nt	nt
Cc1ccc2c(c1)nnn2C1CCN(S(=O)(=O)c2ccc(C(=O)N(C)C3CCCCC3)cc2)CC1	i	i	32	i	i
O=C(Nc1nnc(-c2cccs2)o1)c1cccc(C(F)(F)F)c1	i	i	23	i	i
O=C(O)c1ccc(COc2ccc3c4c(c(=O)oc3c2)CCC4)o1	i	i	i	i	i
CCCN(CCC)C(=O)C1CCN(c2cc(C)nc3c(-c4ccc(OC)c(OC)c4)c(C)nn23)CC1	i	i	34	i	i
CCCOc1c(OC)cccc1C1CC(=O)Nc2cc(OC)c(OC)c(OC)c21 (stereo unspecified)	i	i	i	i	i
CC1CC(C(F)F)n2nc(C(=O)Nc3sc4c(c3C#N)CCC(C(C)(C)C)C4)nc2N1 (stereo unspecified)	i	i	18	21	i
SMILES	HCT116 bCat-KO	HCT116 PTEN-null	H69AR inhibit	HUVEC prolif 384	Lung fibro prol
N#C/C(=C\c1sc(N2CCOCC2)nc1-c1ccccc1)C(=O)Nc1cccc2ccccc12	3.9	2.3	nt	nt	nt
Cc1ccc(C)c(NC(=O)Cn2nc(C(F)(F)F)cc2C2CC2)c1	5.3	i	nt	nt	nt
Cc1ccc(-n2ncc3c(NCCCOC(C)C)ncnc32)c(C)c1	i	i	37	i	i
CCOc1ccc(CNC(=O)CCCOc2cc(=O)n(C)c3ccccc23)cc1	i	i	i	i	i
COc1ccccc1N1CCN(C(=O)C2CC=CCC2C(=O)O)CC1 (stereo unspecified)	i	i	i	i	i
CCOc1ccc2nc(NC(=O)CS(=O)(=O)c3ccc(C)cc3)sc2c1	i	i	2.2	i	i
Cc1ccc(C)c(N2CCN(C(=O)c3ccc(CS(=O)(=O)c4ccccc4C)o3)CC2)c1	i	i	15	i	i
C/C(=N/NC(=O)c1cccs1)c1ccc(NC(=O)COc2ccc(Cl)cc2Cl)cc1	4.3	2.0	nt	nt	nt
O=C(CSc1nnc(-c2cccnc2)n1CCN1CCCCC1)Nc1cccc(Cl)c1	i	i	nt	nt	nt
CCOc1cc(-c2cc(-c3ccccc3)nc(N)c2C#N)ccc1O	i	i	23	i	i
CCN(CC)C(=O)CSc1nc(N)c2c3c(sc2n1)CC(C)CC3 (stereo unspecified)	i	i	37.2	i	i
O=c1ccc(Oc2nc(N3CCOCC3)nc(N3CCOCC3)n2)n[nH]1	i	i	i	i	i
CCc1c(C)nc(Nc2nc(C)c3cc(OC)ccc3n2)[nH]c1=O	i	i	28	i	i
FC(F)(F)c1cc(-c2ccco2)nc(NCc2cccnc2)n1	i	i	29.3	i	i
CCCOc1ccc(C(=O)C(CN2CCOCC2)c2ccccc2)cc1 (stereo unspecified)	2.6	2.1	1.6	3.0	45.5
CCOC(=O)c1c(C)c(C(=O)N2CCc3ccccc3C2)c(C)n1CC	i	i	16	i	i
COc1ccc(-c2c(C)nc(N)nc2-c2ccc(OCc3ccc(C)cc3)cc2O)cc1OC	i	i	nt	nt	nt
Oc1ccccc1CN1CCC(C(O)(c2ccccc2)c2ccccc2)CC1	i	i	nt	nt	nt
COc1cccc(C(=O)Nc2cccc(-c3nnc(-c4ccco4)o3)c2)c1	5.0	i	38	i	i
CCCCN(CC)c1nc(N)c2c(N)nc(OCC)cc2c1C#N	i	i	34	i	i
CCOC(=O)NC1(NC(C)C)Oc2ccccc2O1	i	i	36	i	i
CC(=O)Nc1ccc2c(c1)C(=O)c1ccccc1C2=O	i	i	nt	nt	nt
O=C(CCc1ccccc1)Nc1nnc(-c2cccs2)o1	i	i	i	i	i
CCN(CC)S(=O)(=O)c1ccc(C)c(NC(=O)CSc2ncc(C(F)(F)F)cc2Cl)c1	i	i	nt	nt	nt
CN(c1ccccc1)c1nc(-n2ccnc2)nc(-n2ccnc2)n1	i	i	31.7	i	i
COc1cccc(CNC(=O)c2nnn(CC(=O)Nc3ccc(C)c(C)c3)c2N)c1	i	i	i	i	i
CCOc1ccc(OCC)c(NC(=O)CN2CCN(c3cccc(C)c3)C(C)C2)c1 (stereo unspecified)	i	i	19	i	i
Cc1cc(C)n(-c2nnc3n2N=C(c2ccccc2)CS3)n1	i	i	i	i	i
Nc1nc(OCC(F)(F)F)cc(Oc2ccccc2F)n1	i	i	36.3	i	nt
C#CCOC(=O)c1ccccc1C(=O)n1nnc2ccccc21	i	i	38	i	i
